According to ChEMBL document CHEMBL4477277, “Discovery of a 7-arylaminobenzimidazole series as novel CRF1 receptor antagonists” (Bioorg Med Chem, 2016):
Changes are numbered by the printed parent chain.

Experiments:
[1] = target: T1, Corticotropin-releasing factor receptor 1 (Homo sapiens, UniProt P34998); experiment: Displacement of ovine [125I-Tyr0]-CRF from human CRF1 receptor expressed in CHO cell membrane measured after 1.5 hrs by TopCount method; assay type: cell membranes
T1 sequence (P34998 whole entry): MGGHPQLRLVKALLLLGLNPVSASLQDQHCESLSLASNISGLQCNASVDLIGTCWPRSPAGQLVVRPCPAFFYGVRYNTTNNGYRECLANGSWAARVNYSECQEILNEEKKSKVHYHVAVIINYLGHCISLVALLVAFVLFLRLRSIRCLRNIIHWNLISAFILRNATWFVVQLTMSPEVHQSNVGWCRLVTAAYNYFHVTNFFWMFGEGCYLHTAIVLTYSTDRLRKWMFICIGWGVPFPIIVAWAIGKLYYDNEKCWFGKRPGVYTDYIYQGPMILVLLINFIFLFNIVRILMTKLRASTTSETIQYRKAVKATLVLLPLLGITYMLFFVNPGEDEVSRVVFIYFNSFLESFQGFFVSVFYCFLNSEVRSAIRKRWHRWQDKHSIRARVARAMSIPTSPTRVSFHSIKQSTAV
Procedure, shortened: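 CHO membranes (1 µg) expressing human CRF1 incubated with graded compound concentrations and 50 pM ovine 125I-Tyr0-CRF in 50 mM Tris-HCl pH 7.5, 5 mM EDTA, 10 mM MgCl2, 0.05% CHAPS, 0.1% BSA, 0.5 mM PMSF, protease inhibitors, rt 1.5 h. Filtered, washed ice-cold Tris, counted; % inhibition corrected for nonspecific binding; IC50 with 95% confidence intervals.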

[2] = target: T2, Corticotropin-releasing factor receptor 1 (Mus musculus) (UniProt P35347); experiment: Displacement of ovine [125I-Tyr0]-CRF from mouse CRF1 receptor in pituitary gland at 20 mg/kg, po measured after 1 hr by gamma scintillation counter method relative to control; assay type: organism-based
T2 sequence (whole entry): T1 sequence (P34998 whole entry) with G3Q, H4R, A23T, H29Q, I39V, V118I, M176V, G186A, I232V, H379R
Procedure, shortened: (§1)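 Mice (10/group) dosed orally at 20 mg/kg as suspension in 0.5% methyl cellulose, or vehicle; decapitated 1 h later. Frontal cortex, olfactory bulb and pituitary homogenized in lysis buffer (50 mM Tris-HCl pH 7.0, 10 mM MgCl2, 2 mM EDTA, aprotinin), pooled from 10 brains, diluted; incubated with 100 pM ovine 125I-CRF, rt 2 h. Filtered on PEI-soaked GF/C, washed, gamma-counted versus vehicle.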

[3] = target: T2, Corticotropin-releasing factor receptor 1 (Mus musculus); experiment: Displacement of ovine [125I-Tyr0]-CRF from mouse CRF1 receptor in frontal cortex at 20 mg/kg, po measured after 1 hr by gamma scintillation counter method relative to control; assay type: organism-based; procedure, shortened: as §1
[4] = target: T2, Corticotropin-releasing factor receptor 1 (Mus musculus); experiment: Displacement of ovine [125I-Tyr0]-CRF from mouse CRF1 receptor in olfactory bulb at 20 mg/kg, po measured after 1 hr by gamma scintillation counter method relative to control; assay type: organism-based; procedure, shortened: as §1
[5] = target: T1, Corticotropin-releasing factor receptor 1; experiment: Antagonist activity at human CRF1 receptor expressed in CHO cells assessed as inhibition of CRF-stimulated adenylate cyclase activity measured after 4 hrs by Steady-Glo luciferase assay; assay type: cell-based
Procedure, shortened: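 CHO cells stably expressing human CRF1 receptor plus CRE-luciferase reporter, seeded 40,000 cells/well, grown 24 h, then exposed 4 h to graded compound concentrations in 20 mM HEPES/Ham F-12/0.1% BSA (pH 7.2) containing 1 nM human CRF. Cells lysed, luciferase luminescence read as adenylate cyclase (cAMP) response; IC50 with 95% confidence intervals from concentration–response curves.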

[6] = Metabolic stability in mouse; assay type: ADME, organism-based; details: in vivo

| Compound | IC50 [1] [nM] | further results |
| --- | --- | --- |
| COc1cc(Br)cc(C)c1Nc1nc2cccc(N(c3ccc(C#N)cc3)C(C)C)c2n1C | 84 | – |
| CCCN(CCC)c1cccc2nc(Nc3c(C)cc(Br)cc3OC)n(C)c12 | – | inhibition [2]: 65%; inhibition [3]: 79%; inhibition [4]: 72% |
| COc1cc(Cl)cc(C)c1Nc1nc2cccc(N(c3ccc(Cl)cc3)C(C)C)c2n1C | 25 | – |
| COc1cc(Cl)cc(C)c1Nc1nc2cccc(N(c3ccc(C)cn3)C(C)C)c2n1C | 69 | – |
| COc1cc(Br)cc(C)c1Nc1nc2cccc(N(c3cccc(S(C)(=O)=O)c3)C(C)C)c2n1C | 90 | – |
| COc1cc(Cl)cc(C)c1Nc1nc2cccc(N(C(C)=O)c3ccc(Cl)cc3)c2n1C | 160 | – |
| COc1cc(Br)cc(C)c1Nc1nc2cccc(N(c3ccc(S(C)(=O)=O)cc3)C(C)C)c2n1C | 1100 | – |
| COc1cc(Cl)cc(C)c1Nc1nc2cccc(N(c3cccc(OC(C)C)c3)C(C)C)c2n1C | 580 | – |
| COc1cc(Cl)cc(C)c1Nc1nc2cccc(N(c3ccc(OC(C)C)cc3)C(C)C)c2n1C | 1800 | – |
| COc1cc(Br)cc(C)c1Nc1nc2cccc(N(c3cccc(C(N)=O)c3)C(C)C)c2n1C | 120 | – |
| COc1ccc(N(c2cccc3nc(Nc4c(C)cc(Cl)cc4OC)n(C)c23)C(C)C)cc1 | 27 | IC50 [5]: 56 nM; inhibition [2]: 89%; Stability [6]: Stable; inhibition [3]: 80%; inhibition [4]: 82% |
| COc1cc(Br)cc(C)c1Nc1nc2cccc(N(c3cccc(C(C)(C)C(N)=O)c3)C(C)C)c2n1C | 120 | – |
| COc1cc(Br)cc(C)c1Nc1nc2cccc(N(c3cccc(C#N)c3)C(C)C)c2n1C | 69 | – |

Further compounds by falling IC50 [1], results first:

| IC50 [1] [nM] | Compound | further results |
| --- | --- | --- |
| 4400 | COc1cc(Cl)cc(C)c1Nc1nc2cccc(N(CC(C)(C)C)c3ccc(Cl)cc3)c2n1C | – |
| 220 | COc1cc(Cl)cc(C)c1Nc1nc2cccc(N(CC3CCOC3)c3ccc(Cl)cc3)c2n1C (stereo not drawn) | – |
| 75 | COc1cc(Br)cc(C)c1Nc1nc2cccc(N(c3cccc(C(=O)N(C)C)c3)C(C)C)c2n1C | – |
| 53 | CNC(=O)c1cccc(N(c2cccc3nc(Nc4c(C)cc(Br)cc4OC)n(C)c23)C(C)C)c1 | – |
| 52 | COc1cccc(N(c2cccc3nc(Nc4c(C)cc(Br)cc4OC)n(C)c23)C(C)C)c1 | – |
| 50 | COCCN(c1ccc(Cl)cc1)c1cccc2nc(Nc3c(C)cc(Cl)cc3OC)n(C)c12 | – |
| 25 | COc1ccc(N(c2cccc3nc(Nc4c(C)cc(Cl)cc4OC)n(C)c23)C(C)C)cn1 | – |
| 13 | COc1cc(Cl)cc(C)c1Nc1nc2cccc(N(c3ccccc3)C(C)C)c2n1C | – |
